mABHD4 FP: inhibitors of mouse ABHD4; actives 0.54% (n = 370,000); Q8VD66; purified mABHD4, FP-Rh probe fluorescence polarization; AID 720543; inhibition, % at 8.92 µM;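 active = inhibition exceeding the mean over every tested compound plus 3 SD, cut at about 30% in these data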;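 note: 0% = plate median of compound wells and 100% = S159A mutant with DMSO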
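Doses – 8.92 µM, single dose · Material – wild-type mouse ABHD4 protein · Replication – single well per compound (singlicate) · Measure – percent inhibition of probe binding, normalized to plate controls · Schedule – 45 min compound pre-incubation plus 60 min probe step, 25 °C · Detection – fluorescence polarization with parallel and perpendicular emission, 525/598 nm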
SIAE primary: human SIAE inhibition, primary screen; Q9HAT2; SIAE FP-Rh probe binding, fluorescence polarization; inhibition, % at 9.66 µM; actives 0.69% (n = 370,000);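 active = inhibition above a cutoff: mean of compounds within the control limits plus 3 SD of those, cut at about 17% in these data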;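 note: 0% = plate median of compound wells and 100% = probe without SIAE protein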
rCAG binder: molecules binding r(CAG) RNA repeats; inhibition, % at 3 µM; actives 1.3% (n = 370,000); r(CAG) RNA repeat, TO-PRO-1 dye displacement fluorescence;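 active = inhibition above the plate cutoff, the mean of all test compounds on that plate plus 3 SD, cut at about 35% in these data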;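 note: 0% = DMSO alone and 100% = 100 µM mitoxantrone as full dye displacement; higher means more dye released from RNA so lower well fluorescence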
PRMT1 FP inh: inhibitors of human PRMT1 | recombinant PRMT1, activity-based probe fluorescence polarization | AID 652257 | inhibition, % at 2.79 µM | Q99873 | actives 1.3% (n = 370,000);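 active = inhibition above about 21% made by adding two undisclosed values, limit read from the data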
Target sequence (Q99873 whole entry, looked up): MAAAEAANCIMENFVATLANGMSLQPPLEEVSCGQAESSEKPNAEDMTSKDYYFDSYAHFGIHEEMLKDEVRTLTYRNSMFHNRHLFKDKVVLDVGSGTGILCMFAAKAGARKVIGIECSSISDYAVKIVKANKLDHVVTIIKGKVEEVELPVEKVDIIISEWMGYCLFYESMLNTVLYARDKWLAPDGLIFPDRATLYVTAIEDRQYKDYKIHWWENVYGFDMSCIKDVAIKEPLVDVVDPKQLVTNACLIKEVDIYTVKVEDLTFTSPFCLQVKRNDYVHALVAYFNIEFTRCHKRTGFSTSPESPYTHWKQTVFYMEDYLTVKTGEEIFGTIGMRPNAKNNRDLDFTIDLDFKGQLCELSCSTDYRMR
HTRA1 inhibitor: blocks human HTRA1 serine peptidase; inhibition, % at 5.96 µM; AID 504803; recombinant HTRA1, FP-rhodamine activity-based probe, fluorescence polarization; actives 0.5% (n = 340,000); Q92743; in the data active = inhibition above about 36%;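 note: 0% = enzyme with DMSO and 100% = wells lacking enzyme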
rCAG binder conf: r(CAG) RNA repeat binding, confirmation | TO-PRO-1 dye displacement fluorescence | shares compounds with rCAG binder | inhibition, % at 3 µM | actives 70% (n = 4,300);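 active = inhibition above a per-plate cutoff, the mean inhibition of sample wells plus 3 SD, cut at about 35% in these data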;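 note: loss of TO-PRO-1 fluorescence as compound displaces dye from 1x1 AA loop RNA; 0% = DMSO only wells and 100% = 100 µM mitoxantrone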
dCAG dye counter: DNA CAG dye complex inhibition counter-screen; d(CAG) DNA oligo TO-PRO-1 dye displacement, fluorescence; inhibition, % at 3 µM; shares compounds with rCAG binder; actives 94% (n = 4,300);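 active = inhibition above its plate's cutoff, the mean test-well inhibition plus 3 SD, cut at about 4.8% in these data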;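 note: 0% = DNA dye mix with DMSO and 100% = 100 µM mitoxantrone; hits displace the dye from DNA and so lower well fluorescence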
* hit, by the source's call; . = no result given. Hits are enriched below; roughly 3.3% of the tested compounds scored in any of these assays.

SMILES	mABHD4 FP	SIAE primary	rCAG binder	PRMT1 FP inh	HTRA1 inhibitor	rCAG binder conf	dCAG dye counter
CCOC(=O)c1ccc(-n2c(O)c(/C=N/NC(=O)C3COc4ccccc4O3)c3ccccc3c2=O)cc1 (stereo unspecified)	16	6	75*	2	4	79*	42*
CSC1=NSC2=NC(=O)/C(=C/c3coc4ccccc4c3=O)C(=N)N12	-11	-29	-45	17	-22	.	.
Cc1cc(C)c2nc(N3C(=O)C(O)=C(C(=O)c4ccco4)C3c3cccc(O)c3)sc2c1 (stereo unspecified)	-52	-31	85*	14	-36	81*	49*
Cc1ccc(/C=C/C(=O)NC(=S)Nc2ccc(S(=O)(=O)Nc3cc(C)on3)cc2)cc1	-12	-23	80*	-5	-32	77*	46*
N#CCC(=O)Nc1sc2c(c1C(N)=O)CCCC2	-17	0	35*	-1	-4	3	4.5*
CC(C)(C)c1ccc(CC(=O)N2CCC2(C)C(=O)NS(=O)(=O)c2cccc(Cl)c2)cc1 (stereo unspecified)	9	3	55*	-1	.	49*	16*
CCNC(=O)N1CCN(c2ccc(N3CCN(Cc4ccccc4)[C@H](C)C3)c(C)c2)[C@@H](C)C1	7	4	2	7	.	.	.
Cc1nn(-c2ccccc2)c(C)c1/C=N/NC(=O)c1ccccc1NS(=O)(=O)c1cccs1	10	5	62*	3	-5	60*	21*
CCOC(=O)N1CCN(C(=O)c2cc3n(n2)C(C(F)(F)F)CC(c2ccc4c(c2)OCO4)N3)CC1 (stereo unspecified)	3	-2	-12	-5	3	.	.
CC(C)(C)c1ccc(C#C[C@@H]2C=C[C@H]3OC(=O)CC/C=C/CCC(=O)OC[C@H]3O2)cc1	-4	2	7	5	.	.	.
Cc1nc2sc(C(c3ccco3)N3CCN(c4ccccc4F)CC3)c(O)n2n1 (stereo unspecified)	4	4	-3	2	2	.	.
N#Cc1c(-c2ccc(F)cc2)cc(-c2ccccc2)nc1SCC(=O)NCC(=O)O	-2	-7	23	12	-6	.	.
Cc1cccc(-c2nc(=S)c3c(n2Cc2ccco2)CCCC3)c1	7	-6	4	8	-13	.	.
Cc1ccc(NS(=O)(=O)c2ccccc2)c([N+](=O)[O-])c1	-2	9	3	1	6	.	.
Cc1nc(Nc2nc(CSc3nc4ccccc4[nH]3)cc(=O)[nH]2)nc2ccccc12	-27	-39	41*	-2	-55	32	21*
CC(Oc1ccc2ccc(=O)oc2c1)C(=O)NC(Cc1c[nH]c2ccc(O)cc12)C(=O)O (stereo unspecified)	4	5	6	2	6	.	.
CC(=O)NS(=O)(=O)c1ccc(NC(=O)c2cccc(S(=O)(=O)N3CCc4ccccc43)c2)cc1	-15	-1	42*	0	-8	40*	13*
CC1(C(=O)NS(=O)(=O)c2ccc(F)cc2F)CCN1C(=O)CC(c1ccccc1)c1ccccc1 (stereo unspecified)	4	2	38*	3	.	33	5.8*
COc1cccc(NC(=S)N(Cc2ccc(Cl)cc2)Cc2ccc(C(=O)O)cc2)c1	-2	0	53*	7	-7	42*	11*
COc1ccc(-n2c(SCC(=O)NN=Cc3c(O)ccc4ccccc34)nnc2-c2ccc(C(C)(C)C)cc2)cc1	12	-1	17	-1	.	.	.
CC1(C(=O)NS(=O)(=O)c2cccc(F)c2)CCN1C(=O)C1(c2ccc(Cl)cc2)CCC1 (stereo unspecified)	-3	5	42*	1	.	31	6.7*
O=[N+]([O-])c1cc(Br)cc(C=Nc2ccc3c(c2)OCO3)c1O	26	-16	58*	-2	3	41*	17*
CCOC(=O)C1=C(C)N=c2s/c(=C\c3ccc(OCC(=O)O)cc3)c(=O)n2C1c1ccc(OC(C)C)cc1 (stereo unspecified)	-73	-67	64*	30*	-38	85*	55*
COc1cccc(C(=O)/C=C/Nc2ccc(S(=O)(=O)Nc3cc(OC)nc(OC)n3)cc2)c1	-5	-7	45*	-2	-6	54*	19*
CCOc1cc(C(=O)Nc2ccc(S(=O)(=O)Nc3cc(C)on3)cc2)cc(OCC)c1OCC	-5	7	41*	0	-6	34	8.4*
SMILES	mABHD4 FP	SIAE primary	rCAG binder	PRMT1 FP inh	HTRA1 inhibitor	rCAG binder conf	dCAG dye counter
O=C(CSc1nnc(COc2ccccc2)n1Cc1ccco1)Nc1ccc2c(c1)OCO2	2	5	3	11	.	.	.
Cc1ccc2nc(CN(C)C(=O)[C@H](CCc3ccccc3)NC(=O)[C@H]3O[C@@H](n4cnc5c(N)ncnc54)[C@H](O)[C@@H]3O)[nH]c2c1	-6	13	2	-2	.	.	.
O=C1CC(c2ccco2)Sc2ccccc2N1 (stereo unspecified)	-2	6	-1	5	-1	.	.
COc1cc(CNc2ccc3[nH]c(=O)[nH]c3c2)ccc1OCc1ccc(Cl)cc1	11	2	1	9	7	.	.
C=CCSc1nsc(NC(=O)Nc2ccc(F)cc2)n1	-82	-40	69*	8	-42	20	20*
O=C(CN1C(=O)NC2(CCCC2)C1=O)Oc1ccc2ccc(=O)oc2c1	-4	5	0	2	-5	.	.
COc1ccccc1NC(=O)c1ccc(NS(=O)(=O)c2ccc(F)c(F)c2F)cc1	-8	3	44*	1	-11	28	6.1*
O=C(O)c1cccc(NC(=O)c2cn(-c3ccccc3)nc2-c2cccc(Br)c2)c1	-108	-43	87*	-2	-92	82*	50*
C=CCOc1ccc(/C=C2\C(=N)N3N=C(S(=O)(=O)CC)SC3=NC2=O)cc1OC	-2	-6	36*	8	3	82*	42*
Cc1ccc(C(=O)N/C(=C\c2ccco2)C(=O)N2CCCCC2)cc1	9	3	-2	4	2	.	.
Nc1nc2c(c(=O)[nH]1)C(c1ccccc1)C1=C(N2)c2ccccc2C1=O (stereo unspecified)	17	9	62*	2	16	32	27*
O=C(Nc1cc(C(=O)Nc2ccccc2C(=O)O)cc(C(=O)Nc2ccccc2C(=O)O)c1)c1ccccc1	-51	-165	77*	4	-59	86*	61*
O=C(CCC1CCCCC1)Nc1ccc(S(=O)(=O)Nc2nccs2)cc1	-1	-1	53*	0	0	43*	14*
Cc1nc(C)c(CCNC(=O)c2ccc(C(F)(F)F)cc2)s1	7	-5	-3	1	-6	.	.
